Assay results reported in ChEMBL document CHEMBL1125593, “Synthesis and biological evaluation of substituted benzenesulfonamides as novel potent membrane-bound phospholipase A2 inhibitors” (1991).

Key:
[1] = tested on: membrane-bound phospholipase A2 (Oryctolagus cuniculus); assay: Tested in vitro for inhibition of phospholipase A2 (PLA2) in rabbit heart membranes.
Rattus norvegicus [2] = assay: Compound was tested for the % inhibition rate of infarct size (myoglobin depleted area) on iv administration 15 min prior to the ligation at a dose of 0.1 mg/kg.; type: functional
Rattus norvegicus [3] = assay: Compound was tested for the % inhibition rate of infarct size (myoglobin depleted area) on iv administration 15 min prior to the ligation at a dose of 0.3 mg/kg.; type: functional
Rattus norvegicus [4] = assay: Compound was tested for the % inhibition rate of infarct size (myoglobin depleted area) on iv administration 15 min prior to the ligation at a dose of 1.0 mg/kg.; type: functional
Rattus norvegicus [5] = assay: Compound was tested for the % inhibition rate of infarct size (myoglobin depleted area) on sc administration 15 min prior to the ligation at a dose of 75.0 mg/kg.; type: functional; details: route subcutaneous
Method in brief: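 Sprague-Dawley rats (180–260 g) were anesthetized with diethyl ether and the left main coronary artery was ligated 1–2 mm from its origin for 3 h. Compound was given sc 15 min before ligation, and rats dying within 3 h were excluded. Infarct size was scored as the myoglobin-depleted area by immunohistochemistry and image analysis, with inhibition taken versus untreated animals, mean ± SEM.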

[6] = tested on: membrane-bound phospholipase A2 (Oryctolagus cuniculus); assay: Compound was tested for the percent inhibition of phospholipase A2 (PLA2) in rabbit heart membranes at a concentration of 100 uM.
Rattus norvegicus [7] = assay: Compound was tested for the % inhibition rate of infarct size (myoglobin depleted area) on iv administration 15 min prior to the ligation at a dose of 1 mg/kg.; type: functional
Rattus norvegicus [8] = assay: Compound was tested for the % inhibition rate of infarct size (myoglobin depleted area) on iv administration 15 min prior to the ligation at a dose of 10 mg/kg.; type: functional

Row | Structure (SMILES) | IC30 [1] [nM] | further results
1 | CN(C(=O)/C=C/c1ccc(S(C)(=O)=O)cc1)c1ccc(S(=O)(=O)N2CCCN(Cc3ccccc3)CC2)cc1 | 64 | 
2 | CN(C(=O)/C=C/c1ccc(S(C)(=O)=O)cc1)c1ccc(S(=O)(=O)N2CCCN(CCc3ccccc3)CC2)cc1 | 25 | 
3 | CN(C(=O)/C=C/c1ccc(S(C)(=O)=O)cc1)c1ccc(S(=O)(=O)NC2CCCCCC2)cc1 | 16 | 
4 | CN(C(=O)/C=C/c1ccc(S(C)(=O)=O)cc1)c1ccc(S(=O)(=O)NC2CCCCN(Cc3ccccc3)C2)cc1 (stereo not drawn) | 25 | 
5 | COc1ccc(CCN(C)CCCC(C#N)(c2ccc(OC)c(OC)c2)C(C)C)cc1OC (stereo not drawn) |  | Inhibition rate (Rattus norvegicus [2]): 0.7%; Inhibition rate (Rattus norvegicus [3]): 0.1%; Inhibition rate (Rattus norvegicus [4]): 19.2%
6 | CN(C(=O)/C=C/c1ccc(O)c(O)c1)c1ccc(S(=O)(=O)NC2CCCCCC2)cc1 | 1750 | 
7 | CN(C(=O)/C=C/c1ccc(O)c(O)c1)c1ccc(S(=O)(=O)NC2CCc3ccccc3C2)cc1 (stereo not drawn) | 5070 | 
8 | CN(C(=O)/C=C/c1ccc(O)c(O)c1)c1ccc(S(=O)(=O)NC2Cc3ccccc3C2)cc1 | 4640 | 
9 | CCN(CC)CCCC(C)Nc1c2ccc(Cl)cc2nc2ccc(OC)cc12 (stereo not drawn) [QUINACRINE] |  | Inhibition rate (Rattus norvegicus [5]): 37.4%
10 | CN(C(=O)/C=C/c1ccc(-n2ccnc2)cc1)c1ccc(S(=O)(=O)NC2CCCCCC2)cc1 | 450 | 
11 | CN(C(=O)/C=C/c1ccc(S(C)(=O)=O)cc1)c1ccc(S(=O)(=O)NCCc2ccccn2)cc1 | 210 | 
12 | CN(C(=O)/C=C/c1ccc(O)c(O)c1)c1ccc(S(=O)(=O)NC2CCCCC2)cc1 | 1450 | 
13 | COC(=O)c1sccc1NC(=O)/C=C/c1ccc(O)c(O)c1 |  | inhibition [6]: 31.6%
14 | CN(C(=O)/C=C/c1ccc(O)c(F)c1)c1ccc(S(=O)(=O)NC2CCCCCC2)cc1 | 5330 | 
15 | CC(C)NS(=O)(=O)c1ccc(N(C)C(=O)/C=C/c2ccc(O)c(O)c2)cc1 | 30000 | 
16 | CN(C(=O)/C=C/c1ccc(O)c(O)c1)c1ccc(S(=O)(=O)NC2CCc3ccccc32)cc1 (stereo not drawn) | 6100 | 
17 | Cc1cccc(CCNS(=O)(=O)c2ccc(N(C)C(=O)/C=C/c3ccc(S(C)(=O)=O)cc3)cc2)n1 | 66 | Inhibition rate (Rattus norvegicus [7]): 5.6%; Inhibition rate (Rattus norvegicus [8]): 21.9%
18 | CC(C)CN1CCC(NS(=O)(=O)c2ccc(N(C)C(=O)/C=C/c3ccc(S(C)(=O)=O)cc3)cc2)CC1 | 51 | 

Further lines, with some results ahead:

Row | IC30 [1] [nM] | Structure (SMILES) | further results
19 | 260 | CN(C(=O)/C=C/c1ccc(S(C)(=O)=O)cc1)c1ccc(S(=O)(=O)NCc2ccccn2)cc1 | 
20 | 200 | CN(C(=O)/C=C/c1ccc(C#N)cc1)c1ccc(S(=O)(=O)NC2CCCCCC2)cc1 | 
21 | 190 | CN(C(=O)/C=C/c1ccc([N+](=O)[O-])cc1)c1ccc(S(=O)(=O)NC2CCCCCC2)cc1 | 
22 | 65 | Cc1cccc(CCN(C)S(=O)(=O)c2ccc(N(C)C(=O)/C=C/c3ccc(S(C)(=O)=O)cc3)cc2)n1 | 
23 | 9 | CN(C(=O)/C=C/c1ccc(S(C)(=O)=O)cc1)c1ccc(S(=O)(=O)NC2CCN(CCc3ccccc3)CC2)cc1 | Inhibition rate (Rattus norvegicus [2]): 7%; Inhibition rate (Rattus norvegicus [3]): 18.7%; Inhibition rate (Rattus norvegicus [4]): 22.5%
24 | 63 | CN(C(=O)/C=C/c1ccc(S(C)(=O)=O)cc1)c1ccc(S(=O)(=O)N2CCN(CCc3ccccc3)CC2)cc1 | 
25 | 1240 | CN(C(=O)/C=C/c1ccc(O)cc1)c1ccc(S(=O)(=O)NC2CCCCCC2)cc1 | 
26 | 220 | CN(C(=O)/C=C/c1ccc(S(C)(=O)=O)cc1)c1ccc(S(=O)(=O)N2CCN(Cc3ccccc3)CC2)cc1 | 
27 | 49 | CN(C(=O)/C=C/c1ccc(S(C)(=O)=O)cc1)c1ccc(S(=O)(=O)NC2CCCCN(Cc3ccccn3)C2)cc1 (stereo not drawn) | 
28 | 44000 | CNS(=O)(=O)c1ccc(N(C)C(=O)/C=C/c2ccc(O)c(O)c2)cc1 | 
29 | 28 | CN(C(=O)/C=C/c1ccc(S(C)(=O)=O)cc1)c1ccc(S(=O)(=O)NC2CCN(Cc3ccccc3)CC2)cc1 | Inhibition rate (Rattus norvegicus [2]): 1.6%; Inhibition rate (Rattus norvegicus [3]): 20.9%; Inhibition rate (Rattus norvegicus [4]): 22.1%
30 | 13300 | CN(C(=O)/C=C/c1ccc(O)c(O)c1)c1ccc(S(N)(=O)=O)cc1 | 
31 | 1000 | CN1CCC(NS(=O)(=O)c2ccc(N(C)C(=O)/C=C/c3ccc(S(C)(=O)=O)cc3)cc2)CC1 | 
32 | 5430 | CN(C(=O)/C=C/c1ccc(O)c(O)c1)c1ccc(S(=O)(=O)NC2CCCC2)cc1 | 
33 | 25000 | NS(=O)(=O)c1ccc(NC(=O)/C=C/c2ccc(O)c(O)c2)cc1 | 
